Test results: ChEMBL document CHEMBL4477209, “Indole-2-carboxamide-based MmpL3 Inhibitors Show Exceptional Antitubercular Activity in an Animal Model of Tuberculosis Infection” (J Med Chem, 2016)
Activity calls are given as the source filed them. The rule behind the calls is not given here.

Legend:
[1] = Stability in human hepatocytes assessed as compound remaining at 1 uM after 2 hrs; format: ADME, cell-based, Hepatocyte; details: read-out: Stability
Summary of the method: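 Hepatocytes from human, mouse, rat or dog incubated with 1 μM starting concentration for 2 h; percent of parent compound remaining.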

[2] = Stability in human liver microsomes assessed as compound remaining at 3 uM after 1 hr; format: ADME, Microsome; details: read-out: Stability
Summary of the method: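 Human liver microsomes incubated with 3 μM starting concentration for 1 h; percent of compound remaining.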

[3] = target: Cytochrome P450 3A4 (Homo sapiens, UniProt P08684); experiment: Inhibition of CYP3A4 (unknown origin); format: ADME
[4] = Permeability across apical to basolateral side in human Caco2 cells; format: ADME, cell-based; details: Caco-2, read-out: permeability
[5] = Permeability across basolateral to apical side in human Caco2 cells; format: ADME, cell-based; details: Caco-2, read-out: permeability
[6] = target: T1, Nuclear receptor subfamily 1 group I member 2 (Homo sapiens, UniProt O75469); experiment: Transactivation of PXR (unknown origin) assessed as upregulation of CYP3A4 at 0.1 to 1 microg/ml; format: ADME
T1 sequence (O75469 whole entry): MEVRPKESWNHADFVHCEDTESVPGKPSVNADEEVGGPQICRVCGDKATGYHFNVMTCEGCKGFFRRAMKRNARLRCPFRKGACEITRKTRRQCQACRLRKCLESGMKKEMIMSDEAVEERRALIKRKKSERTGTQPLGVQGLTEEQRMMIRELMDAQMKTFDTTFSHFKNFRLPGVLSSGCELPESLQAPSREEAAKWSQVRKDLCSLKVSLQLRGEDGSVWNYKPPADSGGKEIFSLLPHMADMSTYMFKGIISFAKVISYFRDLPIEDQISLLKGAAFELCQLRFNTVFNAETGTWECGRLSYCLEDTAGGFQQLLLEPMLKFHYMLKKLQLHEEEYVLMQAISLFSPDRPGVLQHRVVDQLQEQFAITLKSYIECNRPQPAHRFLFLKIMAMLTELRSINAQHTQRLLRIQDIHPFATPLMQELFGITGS
Summary of the method: (§1)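 Nuclear receptor reporter-gene induction assay, with reporters coupled to PXR, CAR or AhR. Compound was tested at 0.1–1, 3 and 8 μg/mL. Positive controls were rifampin for PXR, CITCO for CAR and 3-methylcholanthrene for AhR.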

[7] = target: T1, Nuclear receptor subfamily 1 group I member 2; experiment: Transactivation of PXR (unknown origin) assessed as upregulation of CYP3A4 at 3 to 8 microg/ml; format: ADME; summary of the method: as §1
[8] = Mutagenicity in Salmonella typhimurium TA98; format: toxicity; details: salmonella enterica subsp. enterica serovar typhimurium
[9] = Mutagenicity in Salmonella typhimurium TA1535; format: toxicity; details: salmonella enterica subsp. enterica serovar typhimurium
[10] = Mutagenicity in Salmonella typhimurium TA1537; format: toxicity; details: salmonella enterica subsp. enterica serovar typhimurium
[11] = Mutagenicity in Salmonella typhimurium TA98 assessed as increase in ratio of revertant colonies at 500 microg/plate in presence of S9 liver fraction relative to control; format: toxicity, subcellular; details: salmonella enterica subsp. enterica serovar typhimurium
Summary of the method: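 Bacterial reverse mutation test in S. typhimurium TA98 with S9 liver fraction, at 500 and 5000 μg/plate. Revertant colony count expressed as a ratio to the DMSO solvent control; 2-aminoanthracene as positive control.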

[12] = Tmax in BALB/c mouse plasma at 100 mg/kg administered via oral gavage after 0.25 to 24 hrs by LC-MS analysis; format: ADME, organism-based
Summary of the method: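 Female BALB/c mice (20 g) got a single 100 mg/kg oral gavage dose. Three animals were sacrificed per time point at 0, 0.25, 0.5, 1, 2, 4, 8 and 24 h. Cardiac blood was spun at 12 000g, 4 °C for plasma. Lungs were bead-beaten in water and the supernatant taken. Both matrices were quantified by LC-MS/MS with an indole-2-carboxamide internal standard. Parameters came from noncompartmental analysis.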

[13] = AUClast in BALB/c mouse plasma at 100 mg/kg administered via oral gavage after 0.25 to 24 hrs by LC-MS analysis; format: ADME, organism-based; set-up: dose 100 mg/kg, time 0.25-24 hr, route oral
Summary of the method: (§2)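 Female BALB/c mice (20 g), single oral gavage dose of 100 mg/kg. Cardiac blood and lungs taken at 0, 0.25, 0.5, 1, 2, 4, 8 and 24 h (n = 3 per time point). Plasma separated by centrifugation; lungs bead-beaten in water and supernatant recovered. Drug quantified by LC-MS/MS against an indole-2-carboxamide internal standard. Parameters derived by noncompartmental analysis.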

[14] = Mean residence time (last) in BALB/c mouse lung at 100 mg/kg administered via oral gavage by LC-MS analysis; format: ADME, organism-based; summary of the method: as §2
[15] = system: Mycobacterium tuberculosis; experiment: Antimycobacterial activity against Mycobacterium tuberculosis H37Rv infected in BALB/c mouse model assessed as reduction in CFU counts in lung at 200 mg/kg administered daily via oral gavage for 5 days per week measured after 28 days post dosage relative to control; format: functional
Summary of the method: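 Bactericidal-dose model in aerosol-infected BALB/c mice given 25, 50, 100 or 200 mg/kg orally in 0.5% carboxymethylcellulose in water for 4 weeks. Lung CFU compared with the count at treatment initiation; survival also recorded.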

[16] = system: Mycobacterium tuberculosis; experiment: Antimycobacterial activity against Mycobacterium tuberculosis H37Rv assessed as growth inhibition at 0.25 times MIC after 7 to 14 days in presence of 0.25 times MIC of rifampin by alamar blue assay based by Bliss synergy model analysis; format: functional
Summary of the method: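 Checkerboard of 2-fold dilutions, 4.0 to 0.0313 × MIC of each drug combined with rifampin. M. tuberculosis H37Rv at 1 × 10^4 CFU per well in 200 μL. Single-drug, blank and full-growth controls included. alamarBlue read-out, percent inhibition calculated. Bliss independence applied to wells below 1 × MIC; Δfaxy > 0 taken as synergy, < 0 as antagonism.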

[17] = system: Mycobacterium tuberculosis; experiment: Antimycobacterial activity against Mycobacterium tuberculosis H37Rv grown on serum isolated from 100 mg/kg, po treated BALB/c mouse for 30 to 120 mins assessed as reduction in bacterial growth followed by bacterial addition incubated for 7 days by alamar blue reagent based serum inhibition titration assay; format: functional, organism-based
Summary of the method: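 Six-week-old female BALB/c mice (20 g) given one oral dose as suspension in 0.5% CMC in water; isoniazid 10 mg/kg as positive control, vehicle as negative. Serum collected at 30, 60 and 120 min, pooled from three mice per time point, 2-fold serially diluted. 10^4 CFU H37Rv added per well, 7 days at 37 °C. alamarBlue added for 16−18 h, fluorescence read at Ex544/Em590 and plotted against serum titration.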

Sequence of Cytochrome P450 3A4 (P08684 whole entry): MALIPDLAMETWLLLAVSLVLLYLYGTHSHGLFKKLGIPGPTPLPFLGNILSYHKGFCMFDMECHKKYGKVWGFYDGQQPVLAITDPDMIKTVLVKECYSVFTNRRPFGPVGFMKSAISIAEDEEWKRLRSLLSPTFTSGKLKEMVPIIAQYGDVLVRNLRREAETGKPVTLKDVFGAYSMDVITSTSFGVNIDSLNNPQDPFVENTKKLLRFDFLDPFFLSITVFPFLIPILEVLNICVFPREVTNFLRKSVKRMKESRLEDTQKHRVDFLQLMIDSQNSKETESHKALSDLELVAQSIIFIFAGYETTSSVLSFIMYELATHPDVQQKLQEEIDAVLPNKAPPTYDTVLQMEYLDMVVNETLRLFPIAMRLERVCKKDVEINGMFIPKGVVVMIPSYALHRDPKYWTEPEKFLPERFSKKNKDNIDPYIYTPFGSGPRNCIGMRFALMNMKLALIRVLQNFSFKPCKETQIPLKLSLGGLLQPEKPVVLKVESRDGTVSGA

What does the source list for C[C@@H]1[C@H]2C[C@@H](C[C@H]1NC(=O)c1cc3c(F)cc(F)cc3[nH]1)C2(C)C?
remaining at 2 h, 1 µM [1]: 52%; remaining at 1 h, 3 µM [2]: 69.5%; inhibition (INH) [3]: -6.7%; Papp A→B [4]: 0.19 ×10⁻⁶ cm/s; Papp B→A [5]: 0.25 ×10⁻⁶ cm/s; Activity [6]: Not Active; Activity [7]: Active; Activity [8]: Non-Toxic; Activity [9]: Non-Toxic; Activity [10]: Non-Toxic; fold change (FC) [11]: 2.5; Tmax [12]: 4 h; AUC(0-t) [13]: 18900 ng·h/mL; MRT last [14]: 8.49 h; Activity [15]: 0.6 log10CFU; growth inhibition (GI) [16]: 99.4%; Activity [17]: Active
